Results: ChEMBL document CHEMBL3632496, “Novel 2-Carbonylbenzo[b]thiophene 1,1-Dioxide Derivatives as Potent Inhibitors of STAT3 Signaling Pathway” (ACS Med Chem Lett, 2015)
Active and inactive are the calls of the source. The rule behind the calls is not given here.

Columns and labels:
[1] = Cytotoxicity against human MDA-MB-435S cells assessed as growth inhibition after 48 hrs by MTT assay; format: functional, cell-based
DU-145 = assay: Cytotoxicity against human DU145 cells assessed as growth inhibition after 48 hrs by MTT assay; format: functional, cell-based; conditions: DU-145, 48 h
MCF7 = assay: Cytotoxicity against human MCF7 cells assessed as growth inhibition after 48 hrs by MTT assay; format: functional, cell-based; conditions: MCF7, 48 h
MDA-MB-231 = assay: Cytotoxicity against human MDA-MB-231 cells assessed as growth inhibition after 48 hrs by MTT assay; format: functional, cell-based; conditions: MDA-MB-231, 48 h
[2] = Cytotoxicity against human PANC1 cells assessed as growth inhibition after 48 hrs by MTT assay; format: functional, cell-based; conditions: PANC-1, 48 h
A549 = assay: Cytotoxicity against human A549 cells assessed as growth inhibition after 48 hrs by MTT assay; format: functional, cell-based; conditions: A549, 48 h
[3] = Cytotoxicity against human HL-7702 cells assessed as growth inhibition after 48 hrs by MTT assay; format: cell-based; conditions: L02, 48 h
SMMC-7721 = assay: Cytotoxicity against human SMMC7721 cells assessed as growth inhibition after 48 hrs by MTT assay; format: functional, cell-based; conditions: SMMC-7721, 48 h
[4] = biological target: Signal transducer and activator of transcription 3 (Homo sapiens) (UniProt P40763); assay: Inhibition of STAT3-mediated luciferase activity in human HeLa cells at 4 uM after 12 hrs by luminescence assay relative to control; format: cell-based
Procedure, shortened: (§1)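 HeLa cells, which have constitutive STAT3, were transfected with a STAT3-dependent dual luciferase reporter. Reporter luminescence was measured after compound exposure. Values are mean ± SD of triplicate experiments and are compared with vehicle-treated control.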

[5] = biological target: Signal transducer and activator of transcription 3 (Homo sapiens) (UniProt P40763); assay: Inhibition of STAT3 phosphorylation at Y705 in human MDA-MB-231 cells after 12 hrs by Western blot analysis; format: cell-based
Procedure, shortened: (§2)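 Cells were exposed for 12 h. Whole-cell lysates were immunoblotted with a Y705-phospho-STAT3-specific antibody and for total STAT3.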

[6] = biological target: Signal transducer and activator of transcription 3 (Homo sapiens) (UniProt P40763); assay: Inhibition of STAT3 phosphorylation at Y705 in human MDA-MB-435S cells after 12 hrs by Western blot analysis; format: cell-based; procedure, shortened: as §2
[7] = biological target: Signal transducer and activator of transcription 3 (Homo sapiens) (UniProt P40763); assay: Inhibition of STAT3 phosphorylation at Y705 in human MCF7 cells after 12 hrs by Western blot analysis; format: cell-based; procedure, shortened: as §2
[8] = biological target: Mitogen-activated protein kinase; ERK1/ERK2 (Homo sapiens) (UniProt P27361+P28482); assay: Inhibition of ERK1/2 phosphorylation in human MDA-MB-231 cells at 1 to 4 uM after 12 hrs by Western blot analysis; format: cell-based
[9] = biological target: Proto-oncogene tyrosine-protein kinase Src (Homo sapiens) (UniProt P12931); assay: Inhibition of Src phosphorylation in human MDA-MB-231 cells at 1 to 4 uM after 12 hrs by Western blot analysis; format: cell-based
[10] = biological target: Signal transducer and activator of transcription 3 (Homo sapiens) (UniProt P40763); assay: Inhibition of STAT3-mediated luciferase activity in human HeLa cells after 12 hrs by luminescence assay; format: cell-based; procedure, shortened: as §1
[11] = biological target: Signal transducer and activator of transcription 3 (Homo sapiens) (UniProt P40763); assay: Inhibition of STAT3-mediated luciferase activity in human HeLa cells at 2 uM after 12 hrs by luminescence assay relative to control; format: cell-based; procedure, shortened: as §1
[12] = biological target: Signal transducer and activator of transcription 3 (Homo sapiens) (UniProt P40763); assay: Inhibition of IL-6-induced STAT3 phosphorylation in overnight starved human MCF7 cells at 2 to 6 uM preincubated for 2 hrs followed by IL-6 induction by Western blot analysis; format: cell-based
Procedure, shortened: (§3)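 Cells were serum-starved overnight and pretreated with compound for 2 h. They were then stimulated with IL-6. Lysates were immunoblotted for phospho-STAT3.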

[13] = biological target: Signal transducer and activator of transcription 3 (Homo sapiens) (UniProt P40763); assay: Inhibition of IL-6-induced STAT3 phosphorylation in overnight starved human MDA-MB-231 cells preincubated for 2 hrs followed by IL-6 induction by Western blot analysis; format: cell-based; procedure, shortened: as §3
[14] = biological target: Serine/threonine-protein kinase mTOR (Homo sapiens) (UniProt P42345); assay: Inhibition of mTOR phosphorylation in human MDA-MB-231 cells at 1 to 4 uM after 12 hrs by Western blot analysis; format: cell-based

Chain of Signal transducer and activator of transcription 3 (Homo sapiens) (P40763 whole entry): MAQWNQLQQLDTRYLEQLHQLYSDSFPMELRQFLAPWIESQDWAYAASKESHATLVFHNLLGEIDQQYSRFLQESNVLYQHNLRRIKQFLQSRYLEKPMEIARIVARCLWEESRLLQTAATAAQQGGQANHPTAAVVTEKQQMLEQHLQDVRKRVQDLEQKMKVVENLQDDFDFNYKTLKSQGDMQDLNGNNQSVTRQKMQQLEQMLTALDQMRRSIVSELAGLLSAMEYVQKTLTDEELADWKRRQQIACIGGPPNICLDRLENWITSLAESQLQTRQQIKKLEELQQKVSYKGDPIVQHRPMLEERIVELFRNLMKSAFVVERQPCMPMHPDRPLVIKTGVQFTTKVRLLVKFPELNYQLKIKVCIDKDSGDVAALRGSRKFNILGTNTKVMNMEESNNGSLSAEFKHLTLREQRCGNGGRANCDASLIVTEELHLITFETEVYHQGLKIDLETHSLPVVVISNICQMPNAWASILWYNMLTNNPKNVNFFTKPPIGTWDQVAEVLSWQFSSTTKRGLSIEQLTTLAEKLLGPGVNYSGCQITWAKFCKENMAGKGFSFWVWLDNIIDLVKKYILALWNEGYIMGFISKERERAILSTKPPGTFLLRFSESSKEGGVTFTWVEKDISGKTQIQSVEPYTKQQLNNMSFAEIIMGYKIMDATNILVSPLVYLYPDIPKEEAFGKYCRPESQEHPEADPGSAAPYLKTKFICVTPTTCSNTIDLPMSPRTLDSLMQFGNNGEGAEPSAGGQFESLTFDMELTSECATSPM
Chain of Mitogen-activated protein kinase; ERK1/ERK2 (Homo sapiens) (P27361 whole entry, looked up): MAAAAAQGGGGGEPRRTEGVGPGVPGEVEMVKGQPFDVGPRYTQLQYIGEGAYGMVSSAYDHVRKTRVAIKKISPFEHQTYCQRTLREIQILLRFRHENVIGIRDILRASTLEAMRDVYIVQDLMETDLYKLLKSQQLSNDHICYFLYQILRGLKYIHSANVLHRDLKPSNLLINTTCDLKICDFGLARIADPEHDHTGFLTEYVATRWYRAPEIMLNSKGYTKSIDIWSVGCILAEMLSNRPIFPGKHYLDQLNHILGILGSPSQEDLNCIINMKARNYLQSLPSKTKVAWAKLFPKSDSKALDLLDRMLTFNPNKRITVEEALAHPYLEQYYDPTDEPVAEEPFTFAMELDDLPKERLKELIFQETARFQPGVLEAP
Chain of Mitogen-activated protein kinase; ERK1/ERK2 (Homo sapiens) (P28482 whole entry, looked up): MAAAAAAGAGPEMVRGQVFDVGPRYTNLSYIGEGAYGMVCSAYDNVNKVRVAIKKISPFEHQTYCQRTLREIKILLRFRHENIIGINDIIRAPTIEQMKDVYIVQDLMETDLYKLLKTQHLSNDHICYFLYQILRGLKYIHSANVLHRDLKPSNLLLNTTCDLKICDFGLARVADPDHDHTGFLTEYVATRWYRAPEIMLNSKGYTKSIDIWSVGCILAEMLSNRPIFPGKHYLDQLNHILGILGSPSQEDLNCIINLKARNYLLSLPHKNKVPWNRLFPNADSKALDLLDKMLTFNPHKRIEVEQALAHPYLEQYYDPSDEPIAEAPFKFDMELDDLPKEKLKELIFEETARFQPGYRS
Chain of Proto-oncogene tyrosine-protein kinase Src (Homo sapiens) (P12931 2-536 limits assumed): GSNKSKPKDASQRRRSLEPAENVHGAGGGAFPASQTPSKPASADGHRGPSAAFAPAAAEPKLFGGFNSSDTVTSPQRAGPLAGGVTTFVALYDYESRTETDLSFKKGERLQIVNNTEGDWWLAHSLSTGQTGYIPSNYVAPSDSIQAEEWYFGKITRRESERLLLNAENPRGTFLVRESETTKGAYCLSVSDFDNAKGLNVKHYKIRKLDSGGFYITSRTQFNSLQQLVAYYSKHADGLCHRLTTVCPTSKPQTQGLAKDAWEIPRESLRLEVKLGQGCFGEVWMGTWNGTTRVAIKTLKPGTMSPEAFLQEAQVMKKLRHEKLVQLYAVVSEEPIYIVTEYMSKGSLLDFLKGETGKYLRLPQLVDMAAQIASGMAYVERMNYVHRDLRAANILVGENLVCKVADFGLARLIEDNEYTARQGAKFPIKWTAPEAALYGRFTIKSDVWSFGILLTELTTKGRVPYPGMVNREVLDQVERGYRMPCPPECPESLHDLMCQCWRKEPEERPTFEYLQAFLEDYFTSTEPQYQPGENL

SMILES | IC50 [1] [nM] | IC50 (DU-145) [nM] | IC50 (MCF7) [nM] | IC50 (MDA-MB-231) [nM] | IC50 [2] [nM] | IC50 (A549) [nM] | also measured
O=C(C1=Cc2cc(Br)ccc2S1(=O)=O)N1CCCC1 | 940 | 1540 | 1380 | 1270 | 3470 | 3470 | –
Cc1ccc(OC(=O)C2=Cc3c(Br)cccc3S2(=O)=O)cc1 | – | > 15000 | – | > 15000 | – | – | –
CCN(CC)C(=O)C1=Cc2cc(Br)ccc2S1(=O)=O | 1540 | 1460 | 890 | 1670 | 1940 | 1580 | –
CC1CCCN(C(=O)C2=Cc3cc(Br)ccc3S2(=O)=O)C1 (stereo unspecified) | 1370 | 1410 | 1260 | 1070 | 2980 | 1940 | –
O=C(Nc1ccccc1)C1=Cc2c(Br)cccc2S1(=O)=O | 1390 | 2640 | 1730 | 1740 | 6670 | 4090 | IC50 [3]: 15000 nM; IC50 (SMMC-7721): 2400 nM
O=[N+]([O-])c1ccc2c(c1)S(=O)(=O)C=C2 | 1870 | 2500 | 2160 | 1560 | 2900 | 2500 | inhibition [4]: 36%; inhibition [5]: Active; inhibition [6]: Active; inhibition [7]: Active
O=C(Nc1ccc(Cl)cc1)C1=Cc2c(Br)cccc2S1(=O)=O | – | 6340 | – | 3780 | – | – | –
O=C(C1=Cc2cc(Br)ccc2S1(=O)=O)N1CCOCC1 | 800 | 1910 | 1050 | 1040 | 3950 | 2310 | –
CC1CCCCN1C(=O)C1=Cc2cc(Br)ccc2S1(=O)=O (stereo unspecified) | 980 | 980 | 990 | 950 | 2140 | 1300 | –
CN(C(=O)C1=Cc2cc(Br)ccc2S1(=O)=O)c1ccccc1 | 950 | 1260 | 1130 | 880 | 4380 | 2080 | –
O=C(C1=Cc2cc(Br)ccc2S1(=O)=O)N1CCCCC1 | – | – | – | – | – | – | inhibition [8]: inactive; inhibition [9]: inactive; inhibition [4]: 48%; inhibition [10]: Dose-dependent effect; inhibition [11]: 14%; inhibition [5]: Dose-dependent effect; inhibition [6]: Dose-dependent effect; inhibition [12]: Active; inhibition [7]: Dose-dependent effect; inhibition [13]: Dose-dependent effect; inhibition [14]: inactive
O=C(NC1CCCCC1)C1=Cc2cc(Br)ccc2S1(=O)=O | – | 5730 | – | 5730 | – | – | –
CC(C)(C)NC(=O)C1=Cc2cc(Br)ccc2S1(=O)=O | 820 | 1350 | 1270 | 1340 | 3340 | 2850 | –
CCCCNC(=O)C1=Cc2cc(Br)ccc2S1(=O)=O | – | 3860 | – | 2310 | – | – | –
Cc1ccc(NC(=O)C2=Cc3c(Br)cccc3S2(=O)=O)cc1 | – | 3030 | – | 2460 | – | – | –
O=C(Nc1ccccc1)C1=Cc2ccc(Br)cc2S1(=O)=O | – | 2660 | – | 1840 | – | – | –
O=C(Nc1ccccc1)C1=Cc2cc([N+](=O)[O-])ccc2S1(=O)=O | – | 5190 | – | 3040 | – | – | –
O=C(Nc1ccccc1)C1=Cc2cc(Br)ccc2S1(=O)=O | – | 2770 | – | 1720 | – | – | –
O=C(Nc1ccccc1)C1=Cc2cc(NC(=O)c3ccccc3)ccc2S1(=O)=O | – | 6210 | – | 3210 | – | – | –
O=C(Nc1cccc(Cl)c1)C1=Cc2c(Br)cccc2S1(=O)=O | – | 3390 | – | 2210 | – | – | –
O=C(Nc1ccc2c(c1)C=C(C(=O)N1CCCCC1)S2(=O)=O)c1ccccc1 | – | 2070 | – | 1680 | – | – | –
CC(C)NC(=O)C1=Cc2cc(Br)ccc2S1(=O)=O | 930 | 2170 | 1240 | 1090 | 5050 | 2970 | IC50 [3]: 15000 nM; IC50 (SMMC-7721): 2400 nM
